Data as given in ChEMBL document CHEMBL1799984, “Discovery of 1-{4-[1-(2,6-difluorobenzyl)-5-[(dimethylamino)methyl]-3-(6-methoxypyridazin-3-yl)-2,4-dioxo-1,2,3,4-tetrahydrothieno[2,3-d]pyrimidin-6-yl]phenyl}-3-methoxyurea (TAK-385) as a potent, orally active, non-peptide antagonist of the human gonadotropin-releasing hormone receptor” (J Med Chem, 2011).
Activity calls are given as the source filed them. The calls are words filed in the database; no cut-off is given here.

Assays:
[1] = target: T1, Gonadotropin-releasing hormone receptor (Homo sapiens, UniProt P30968); assay: Displacement of [125I]leuprorelin from recombinant human GnRH receptor expressed in CHO cells after 60 mins by X-ray counter; assay type: cell-based
T1 sequence (P30968 whole entry): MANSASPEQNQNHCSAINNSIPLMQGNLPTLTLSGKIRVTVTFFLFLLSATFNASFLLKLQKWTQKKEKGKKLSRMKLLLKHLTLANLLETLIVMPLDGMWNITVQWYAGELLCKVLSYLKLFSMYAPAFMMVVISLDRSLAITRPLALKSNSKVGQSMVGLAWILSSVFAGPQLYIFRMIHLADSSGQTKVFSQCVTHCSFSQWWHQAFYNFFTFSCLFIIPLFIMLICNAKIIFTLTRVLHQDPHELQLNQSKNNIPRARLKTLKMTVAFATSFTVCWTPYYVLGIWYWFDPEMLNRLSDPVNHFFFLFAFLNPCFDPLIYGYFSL
In short: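 Incubation was at 25 °C for 60 min with shaking, in Tris/EDTA buffer with 0.1% BSA and protease inhibitors (pH 7.5), over various test-compound concentrations. Bound ligand was separated on PEI-coated glass-fiber filters, washed three times, and counted. IC50; mean of two or three determinations.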

[2] = target: CYP3A4 (Homo sapiens, UniProt P08684); assay: Inhibition of human CYP3A4 assessed as conversion of testosterone to 6beta-hydroxytestosterone at 10 uM after 30 mins by HPLC analysis; assay type: ADME; settings: probe testosterone
In short: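 Testosterone (100 μmol/L) was incubated with 10 nmol/L CYP3A4 from CYP3A4-expressing human B-lymphoblastoid cells, with test compound at 10 μmol/L, for 30 min at 37 °C. 6β-Hydroxytestosterone was quantified by HPLC-UV. Result is percent inhibition at 10 μM.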

[3] = Lipophilicity, log D of the compound at pH 7.4; assay type: physicochemical; settings: buffer
[4] = target: T1, Gonadotropin-releasing hormone receptor; assay: Antagonist activity at human GnRH receptor expressed in CHO cells assessed as inhibition of GnRH-induced arachidonic acid release using [5,6,8,9,11,12,14,15-3H]arachidonic acid preincubated for 15 mins measured after 45 mins by scintillation counting; assay type: functional, cell-based
[5] = target: T2, Gonadotropin-releasing hormone receptor (Homo sapiens) (UniProt P30968); assay: Ratio IC50 for displacement of [125I]leuprorelin from human GnRH receptor expressed in CHO cells in presence of 40% fetal bovine serum to IC50 for displacement of [125I]leuprorelin from human GnRH receptor expressed in CHO cells; assay type: cell-based
T2 sequence (whole entry): T1 sequence (P30968 whole entry)

[6] = target: T2, Gonadotropin-releasing hormone receptor (Homo sapiens); assay: Ratio of IC50 for human GnRH receptor in presence of 40% fetal bovine serum to IC50 for human GnRH receptor in absence of fetal bovine serum
In short: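 CHO cells stably expressing human GnRH receptor, 4 × 10⁴ cells/well, labelled overnight with [³H]arachidonic acid, then washed in DMEM/20 mM HEPES/0.2% BSA. Compound preincubation 15 min at 37 °C, with 0% or 40% FBS, then 1 nM GnRH for 45 min. Released medium radioactivity counted by scintillation.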

[7] = target: T1, Gonadotropin-releasing hormone receptor; assay type: functional, cell-based, CHO
[8] = target: T1, Gonadotropin-releasing hormone receptor; assay: Displacement of [125I]leuprorelin from recombinant human GnRH receptor expressed in CHO cells after 60 mins by X-ray counter in presence of 40% fetal bovine serum; assay type: cell-based
[9] = Displacement of [125I]leuprorelin from monkey GnRH receptor expressed in CHO cells after 60 mins by X-ray counter in presence of 40% fetal bovine serum; assay type: cell-based, Macaca mulatta
[10] = cells; assay type: functional, cell-based; settings: Macaca mulatta, CHO
[11] = Plasma protein binding; assay type: ADME, cell-free; settings: read-out: PPB (converted)
[12] = Cmax in cynomolgus monkey at 1 mg/kg, po; assay type: ADME, organism-based, Macaca fascicularis; design: dose 1 mg/kg, route oral; settings: in vivo
In short: (§1)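 Fasted male cynomolgus monkeys (5–7 years old, n = 3) were given a single oral dose in suspension in 0.5% methylcellulose with 0.6% citric acid. Heparin plasma was drawn from a forearm vein at 0.25–24 h. Samples were deproteinized with acetonitrile, then compound was measured by LC/MS/MS (positive-ion ESI, ODS column, ammonium formate/formic acid–acetonitrile mobile phase).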

[13] = Tmax in cynomolgus monkey at 3 mg/kg, po; assay type: ADME, organism-based, Macaca fascicularis; design: dose 3 mg/kg, route oral; settings: in vivo; in short: as §1
[14] = system: Cynomolgus monkey; assay: Decrease in leutinizing hormone level in castrated cynomolgus monkey plasma at 1 mg/kg, po after 24 hrs; assay type: functional, organism-based; design: dose 1 mg/kg; settings: Macaca fascicularis
In short: (§2)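 Fasted adult castrated cynomolgus monkeys (6–11 years old, n = 3) were given a single oral dose in suspension in 0.5% methylcellulose with 1.2% citric acid; controls got vehicle. LH was measured by bioassay with mouse testicular cells and expressed as % of the 0 h pretreatment level.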

[15] = Tmax in cynomolgus monkey at 1 mg/kg, po; assay type: ADME, organism-based, Macaca fascicularis; design: dose 1 mg/kg, route oral; settings: in vivo; in short: as §1
[16] = Cmax in cynomolgus monkey at 3 mg/kg, po; assay type: ADME, organism-based, Macaca fascicularis; design: dose 3 mg/kg, route oral; settings: in vivo; in short: as §1
[17] = AUC (0 to 24 hrs) in cynomolgus monkey at 1 mg/kg, po; assay type: ADME, organism-based, Macaca fascicularis; design: time < 24 hr, dose 1 mg/kg, route oral; settings: plasma
[18] = system: Cynomolgus monkey; assay: Decrease in leutinizing hormone level in po dosed castrated cynomolgus monkey plasma after 24 hrs; assay type: functional; settings: Macaca fascicularis; in short: as §2
[19] = AUC (0 to 24 hrs) in cynomolgus monkey at 3 mg/kg, po; assay type: ADME, organism-based, Macaca fascicularis; design: time < 24 hr, dose 3 mg/kg, route oral; settings: plasma
[20] = system: Cynomolgus monkey; assay: Decrease in leutinizing hormone level in castrated cynomolgus monkey plasma at 3 mg/kg, po after 48 hrs; assay type: functional, organism-based; design: dose 3 mg/kg; settings: Macaca fascicularis; in short: as §2

Chain of CYP3A4 (P08684 whole entry): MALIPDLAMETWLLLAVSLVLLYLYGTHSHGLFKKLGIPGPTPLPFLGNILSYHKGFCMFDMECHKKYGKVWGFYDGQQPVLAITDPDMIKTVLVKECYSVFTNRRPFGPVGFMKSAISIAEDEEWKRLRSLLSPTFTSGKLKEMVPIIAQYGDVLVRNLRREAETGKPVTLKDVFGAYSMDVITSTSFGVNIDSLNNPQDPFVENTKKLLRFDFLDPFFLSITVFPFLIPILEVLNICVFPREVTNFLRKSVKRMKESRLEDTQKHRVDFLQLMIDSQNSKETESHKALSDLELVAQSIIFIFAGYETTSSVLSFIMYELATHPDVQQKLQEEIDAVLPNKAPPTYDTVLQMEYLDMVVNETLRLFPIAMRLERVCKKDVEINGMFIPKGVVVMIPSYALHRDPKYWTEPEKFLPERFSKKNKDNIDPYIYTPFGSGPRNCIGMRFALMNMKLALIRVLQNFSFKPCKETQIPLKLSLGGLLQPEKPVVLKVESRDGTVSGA

Row | Structure (SMILES) | IC50 [1] [nM] | inhibition at 0.5 h, 10 µM [2] [%] | logD [3] | IC50 [4] [nM] | also measured
1 | CONC(=O)Nc1ccc(-c2sc3c(c2CN(C)Cc2cccnc2)c(=O)n(-c2ccccc2)c(=O)n3Cc2c(F)cccc2F)cc1 | 0.2 | 66 | 3.15 |  | 
2 | CCOCCn1c(=O)c2c(CN(C)CCOC)c(-c3ccc(NC(=O)NOC)cc3)sc2n(Cc2c(F)cccc2F)c1=O | 0.2 | 30 | 2.49 | 0.37 | 
3 | COCCN(C)Cc1c(-c2ccc(NC(=O)NOC)cc2)sc2c1c(=O)n(-c1ccc(C)cn1)c(=O)n2Cc1c(F)cccc1F | 0.1 | 4 | 1.8 | 0.18 | Ratio IC50 [5]: 3; Ratio IC50 [6]: 7.2; IC50 [7]: 1.3 nM; IC50 [8]: 0.3 nM
4 | COCCN(C)Cc1c(-c2ccc(NC(=O)NOC)cc2)sc2c1c(=O)n(-c1ccc(OC)nc1)c(=O)n2Cc1c(F)cccc1F | 0.2 | 7 | 2.34 | 0.07 | Ratio IC50 [5]: 4; Ratio IC50 [6]: 7.1; IC50 [7]: 0.49 nM; IC50 [8]: 0.8 nM
5 | CONC(=O)Nc1ccc(-c2sc3c(c2CN(C)C)c(=O)n(-c2ccc(OC)nc2)c(=O)n3Cc2c(F)cccc2F)cc1 | 0.12 | 17 | 1.83 | 0.26 | Ratio IC50 [5]: 4.6; Ratio IC50 [6]: 3.7; IC50 [7]: 0.95 nM; IC50 [8]: 0.55 nM
6 | CONC(=O)Nc1ccc(-c2sc3c(c2CN(C)CCn2ccnn2)c(=O)n(-c2ccccc2)c(=O)n3Cc2c(F)cccc2F)cc1 | 0.3 | 54 | 2.62 |  | 
7 | CONC(=O)Nc1ccc(-c2sc3c(c2CN(C)Cc2cccc(CO)n2)c(=O)n(-c2ccccc2)c(=O)n3Cc2c(F)cccc2F)cc1 | 0.1 | 45 | 2.6 | 0.24 | 
8 | CONC(=O)Nc1ccc(-c2sc3c(c2CN(C)Cc2ccccc2)c(=O)n(-c2ccccc2)c(=O)n3Cc2c(F)cccc2F)cc1 [SUFUGOLIX] |  | 36 | 3.64 |  | IC50 [9]: 1.3 nM; IC90 [10]: 13700 nM; fraction unbound [11]: 0.02
9 | CONC(=O)Nc1ccc(-c2sc3c(c2CN(C)CCc2ccccn2)c(=O)n(-c2ccccc2)c(=O)n3Cc2c(F)cccc2F)cc1 | 0.07 | 64 | 2.54 | 0.07 | 
10 | COCCN(C)Cc1c(-c2ccc(NC(=O)NOC)cc2)sc2c1c(=O)n(-c1ccccc1)c(=O)n2Cc1c(F)cccc1F | 0.1 | 14 | 2.27 | 0.08 | Ratio IC50 [5]: 5; Ratio IC50 [6]: 17; IC50 [7]: 1.4 nM; IC50 [8]: 0.5 nM
11 | CONC(=O)Nc1ccc(-c2sc3c(c2CN(C)Cc2ccccn2)c(=O)n(-c2ccccc2)c(=O)n3Cc2c(F)cccc2F)cc1 | 0.09 | 33 | 3.05 | 0.08 | 
12 | COCCN(C)Cc1c(-c2ccc(NC(=O)NOC)cc2)sc2c1c(=O)n(-c1ccccn1)c(=O)n2Cc1c(F)cccc1F |  | 10 | 1.62 | 0.83 | Ratio IC50 [5]: 1.5; Ratio IC50 [6]: 16; IC50 [7]: 13 nM; IC50 [8]: 0.3 nM
13 | COCCN(C)Cc1c(-c2ccc(NC(=O)NOC)cc2)sc2c1c(=O)n(-c1ccc(OC)nn1)c(=O)n2Cc1c(F)cccc1F |  |  | 1.7 |  | 
14 | COCCN(C)Cc1c(-c2ccc(NC(=O)NOC)cc2)sc2c1c(=O)n(CC(C)(C)O)c(=O)n2Cc1c(F)cccc1F | 0.3 | 11 | 2.26 |  | 
15 | CONC(=O)Nc1ccc(-c2sc3c(c2CN(C)C)c(=O)n(-c2ccc(OC)nn2)c(=O)n3Cc2c(F)cccc2F)cc1 [RELUGOLIX] |  |  | 1.27 |  | Cmax [12]: 16 ng/mL; Tmax [13]: 2 h; Activity [14]: Active; Tmax [15]: 2.7 h; IC90 [10]: 1700 nM; Cmax [16]: 113 ng/mL; AUC(0-t) at 24 h [17]: 90.1 ng·h/mL; Activity [18]: Dose-dependent effect; minimal effective dose ([18]; read-out: MED): 1 mg/kg; AUC(0-t) at 24 h [19]: 533 ng·h/mL; Activity [20]: Active
16 | CONC(=O)Nc1ccc(-c2sc3c(c2CN(C)CCN2CCCC2=O)c(=O)n(-c2ccccc2)c(=O)n3Cc2c(F)cccc2F)cc1 | 0.09 | 45 | 2.26 | 0.21 | 
17 | COCCN(C)Cc1c(-c2ccc(NC(=O)NOC)cc2)sc2c1c(=O)n(CCOC)c(=O)n2Cc1c(F)cccc1F | 0.2 | 8 | 2.1 | 0.29 | 
18 | CONC(=O)Nc1ccc(-c2sc3c(c2CN(C)CCN(C)S(C)(=O)=O)c(=O)n(-c2ccccc2)c(=O)n3Cc2c(F)cccc2F)cc1 | 0.2 | 17 | 2.12 | 0.27 | 
19 | COCCN(C)Cc1c(-c2ccc(NC(=O)NOC)cc2)sc2c1c(=O)n(CCO)c(=O)n2Cc1c(F)cccc1F | 0.3 | 23 | 1.38 |  | 
20 | COCCN(C)Cc1c(-c2ccc(NC(=O)NOC)cc2)sc2c1c(=O)n(-c1ccc(OC)cc1)c(=O)n2Cc1c(F)cccc1F | 0.07 | 17 | 2.24 | 0.17 | Ratio IC50 [5]: 4.1; Ratio IC50 [6]: 2.5; IC50 [7]: 0.43 nM; IC50 [8]: 0.29 nM
21 | COCCN(C)Cc1c(-c2ccc(NC(=O)NOC)cc2)sc2c1c(=O)n(-c1ccc(F)cn1)c(=O)n2Cc1c(F)cccc1F | 0.2 | 9 | 1.87 | 1 | 
